Source: ChEMBL document CHEMBL1126796, “2-(Alkylamino)nicotinic acid and analogs. Potent angiotensin II antagonists” (J Med Chem, 1993)
Activity calls are given as the source filed them. No cut-off for these calls is given here.

Experiments:
[1] = test system: Rattus norvegicus; experiment: % decrease in blood pressure after 24 hours at a dose of 1 mg/kg in male rats by using Furosemide-treated spontaneous hypertensive model; type: functional
Procedure, shortened: (§1)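 Male SHR, 20-24 weeks old, pretreated with furosemide 10 mg/kg sc at 22 and 4 h before the experiment; compound dosed orally. Arterial pressure was recorded from an indwelling femoral artery catheter with on-line blood pressure and heart rate analysis. Read-out is % fall in blood pressure at 4 h and at 24 h, ±SEM, with number of rats.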

[2] = test system: Rattus norvegicus; experiment: % decrease in blood pressure after 4 hours at a dose of 1 mg/kg in male rats by using Furosemide-treated spontaneous hypertensive model; type: functional; procedure, shortened: as §1
[3] = test system: Rattus norvegicus; experiment: % decrease in blood pressure after 4 hours at a dose of 10 mg/kg in male rats by using Renal artery hypertensive model; type: functional
Procedure, shortened: (§2)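 Male Sprague-Dawley rats (300-350 g) were made hypertensive by renal artery ligation and used on day 6 or 7 after ligation. Arterial pressure was measured from an indwelling femoral artery catheter, with blood pressure and heart rate recorded on line. Read-out is % decrease in blood pressure at 4 h, ±SEM, with number of rats.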

[4] = test system: Rattus norvegicus; experiment: % decrease in blood pressure after 24 hours at a dose of 10 mg/kg in male rats by using Furosemide-treated spontaneous hypertensive model; type: functional; procedure, shortened: as §1
[5] = test system: Rattus norvegicus; experiment: % decrease in blood pressure after 4 hours in male rats at a dose of 3 mg/kg by using Renal artery hypertensive model; IA means inactive; type: functional, organism-based; parameters: dose 3 mg/kg; procedure, shortened: as §2
[6] = test system: Rattus norvegicus; experiment: % decrease in blood pressure after 4 hours at a dose of 10 mg/kg in male rats by using Furosemide-treated spontaneous hypertensive model; type: functional; procedure, shortened: as §1
[7] = molecular target: T1, Type-1 angiotensin II receptor A (Rattus norvegicus, UniProt P25095); experiment: Binding affinity against angiotensin II receptor from rat liver
T1 sequence (P25095 whole entry): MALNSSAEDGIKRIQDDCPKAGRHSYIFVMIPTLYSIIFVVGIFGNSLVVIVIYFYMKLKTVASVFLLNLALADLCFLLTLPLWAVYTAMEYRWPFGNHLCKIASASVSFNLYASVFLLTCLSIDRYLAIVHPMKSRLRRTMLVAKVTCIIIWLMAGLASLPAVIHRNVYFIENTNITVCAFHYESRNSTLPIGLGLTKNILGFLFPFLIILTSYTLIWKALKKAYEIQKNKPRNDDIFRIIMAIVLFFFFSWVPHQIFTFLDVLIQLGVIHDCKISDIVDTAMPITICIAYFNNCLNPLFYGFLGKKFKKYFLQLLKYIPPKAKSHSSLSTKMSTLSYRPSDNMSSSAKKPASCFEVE
Procedure, shortened: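 Rat liver membranes were incubated with [125I]-saralasin to measure angiotensin II type 1 receptor binding. Nonspecific binding was defined with 1 µM angiotensin.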

[8] = test system: Rattus norvegicus; experiment: % decrease in blood pressure after 4 hours at a dose of 30 mg/kg in male rats by using Renal artery hypertensive model; type: functional; procedure, shortened: as §2
[9] = test system: Rattus norvegicus; experiment: % decrease in blood pressure after 4 hours in male rats at a dose of 10 mg/kg by using Renal artery hypertensive model; type: functional; procedure, shortened: as §2

SMILES | Decrease in blood pressure [1] | Decrease in blood pressure [2] | Decrease in blood pressure [3] | also measured
CCCN(Cc1ccc(-c2ccccc2-c2nn[nH]n2)cc1)c1nccc(C)c1C(=O)O | 15% | 10% |  | 
CCCN(Cc1ccc(-c2ccccc2-c2nn[nH]n2)cc1)c1ncc(F)cc1C(=O)O | 22% | 6% |  | 
CCCCc1nc(Cl)c(C(=O)O)n1Cc1ccc(-c2ccccc2-c2nn[nH]n2)cc1 [CARBOXYLIC ACID METABOLITE] |  |  | 40% | 
CCCCc1nc(Cl)c(CO)n1Cc1ccc(-c2ccccc2-c2nnn[nH]2)cc1 [LOSARTAN] |  |  | 27% | Decrease in blood pressure [4]: 34%; Decrease in blood pressure [5]: inactive; Decrease in blood pressure [6]: 21%
CCOC(=O)c1cnc(CC)nc1NCc1ccc(-c2ccccc2-c2nn[nH]n2)cc1 |  |  |  | Ki [7]: 20.6 nM; Decrease in blood pressure [8]: 32%; Decrease in blood pressure [9]: 14%
